Results on 18 molecules are retold here after ChEMBL document CHEMBL1926579, “N-Aryl-2-phenyl-2,3-dihydro-imidazo[1,2-b]pyrazole-1-carboxamides 7-substituted strongly inhibiting both fMLP-OMe- and IL-8-induced human neutrophil chemotaxis” (Eur J Med Chem, 2012).

The nature of experiment [1]: Antiinflammatory activity in human neutrophils assessed as inhibition of fMLP-OMe-induced chemotaxis preincubated for 10 mins. To be noted: Neutrophil. Type of experiment: functional, cell-based. Summed up:
(§1)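 Neutrophils from healthy donors' blood, isolated by dextran sedimentation, Ficoll–Paque centrifugation and hypotonic red-cell lysis, held in KRPG pH 7.4 at room temperature. Cells preincubated with compound 10 min. 48-well microchemotaxis chamber; compound in the upper compartment at 10^-12 to 10^-6 M in KRPG with 1 mg/mL BSA. Attractant in the lower compartment: fMLP-OMe 10 nM or CXCL8/IL8 1 nM.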

The species entered for experiment [2] is Homo sapiens. The experiment in a line: Induction of Akt phosphorylation in IL8-stimulated human neutrophils.
Experiment [3] is filed under the species Homo sapiens. The experiment in a line: Induction of Akt phosphorylation in fMLP-OMe-stimulated human neutrophils.
The nature of experiment [4]: Antiinflammatory activity in human neutrophils assessed as inhibition of IL8-induced chemotaxis preincubated for 10 mins. Type of experiment: functional, cell-based. To be noted: Neutrophil. Summed up: as §1

SMILES strings stand for the structures. Active and inactive are the calls of the source. No cut-off for these calls is given here. Some results are limits rather than exact numbers.

As to `NC(=O)c1cnn2c1N(C(=O)Nc1cccc(F)c1)C(c1ccccc1)C2` (stereo not drawn), the IC50 (in general, the point on the concentration scale where inhibition reaches its midpoint) stood at 3.9 nM in experiment [1] and 1.2 nM in experiment [4]. The outcome in experiment [2] and in experiment [3] was inactive.

As for `NC(=O)c1cnn2c1N(C(=O)Nc1cccc3ccccc13)C(c1ccccc1)C2` (stereo not drawn), the concentration for half-maximal inhibition (IC50) in experiment [1] was 110 nM; in experiment [4], above 1000 nM.

As for `NC(=O)c1cnn2c1N(C(=O)Nc1ccccc1F)C(c1ccccc1)C2` (stereo not drawn), the IC50 is above 1000 nM in experiment [1] and 6.2 nM in experiment [4].

On to `CCOC(=O)c1cnn2c1N(C(=O)Nc1ccc(F)cc1)C(c1ccccc1)C2` (stereo not drawn), for which the IC50 in experiment [1] is 10.3 nM; in experiment [4] it was above 1000 nM.

Take `NC(=O)c1cnn2c1N(C(=O)Nc1ccc(F)cc1)C(c1ccccc1)C2` (stereo not drawn): the IC50 in experiment [1] came out at 11.4 nM; in experiment [4] it was 484 nM.

Turning to `CCOC(=O)c1cnn2c1N(C(=O)Nc1ccccc1F)C(c1ccccc1)C2` (stereo not drawn), the IC50 was found to be 116 nM in experiment [1] and 7.5 nM in experiment [4].

With `O=C(Nc1cccc(F)c1)N1c2ccnn2CC1c1ccccc1` (stereo not drawn), the values for the IC50 in experiment [1] and in experiment [4] were 12.1 nM and above 1000 nM, respectively.

Turning to `O=C(Nc1ccccc1F)N1c2ccnn2CC1c1ccccc1` (stereo not drawn), the IC50 in experiment [1] is 5.4 nM; in experiment [4], above 1000 nM.

Regarding `O=C(Nc1cccc2ccccc12)N1c2ccnn2CC1c1ccccc1` (stereo not drawn), the IC50 in experiment [1] and in experiment [4] was above 1000 nM each time.

In the case of `O=C(c1cnn2c1N(C(=O)Nc1ccccc1)C(c1ccccc1)C2)N1CCCCC1` (stereo not drawn), the IC50 in experiment [1] was 980 nM; in experiment [4] it was above 1000 nM.

Regarding `O=C(Nc1ccccc1)N1c2ccnn2CC1c1ccccc1` (stereo not drawn), the results for the IC50 in experiment [1] and in experiment [4] were 4.8 nM and above 1000 nM, respectively.

As to `O=C(NC1CC1)c1cnn2c1N(C(=O)Nc1ccccc1)C(c1ccccc1)C2` (stereo not drawn), the IC50 came to 123 nM in experiment [1] and 13.2 nM in experiment [4].

Turning to `CCOC(=O)c1cnn2c1N(C(=O)Nc1cccc(F)c1)C(c1ccccc1)C2` (stereo not drawn), the IC50 in experiment [1] was 9.2 nM; in experiment [4] it was 111 nM.

Take `CCOC(=O)c1cnn2c1N(C(=O)Nc1cccc3ccccc13)C(c1ccccc1)C2` (stereo not drawn): the IC50 in experiment [1] amounted to 13.8 nM; in experiment [4], 206 nM.

With `CCOC(=O)c1cnn2c1N(C(=O)Nc1ccccc1)C(c1ccccc1)C2` (stereo not drawn), the values for the IC50 in experiment [1] and in experiment [4] were 98 nM and above 1000 nM, respectively.

Regarding `O=C(NC1CC1)c1cnn2c1N(C(=O)Nc1cccc(F)c1)C(c1ccccc1)C2` (stereo not drawn), the IC50 was 138 nM in experiment [1] and above 1000 nM in experiment [4].

Turning to `O=C(Nc1ccc(F)cc1)N1c2ccnn2CC1c1ccccc1` (stereo not drawn), the IC50 in experiment [1] is 95 nM; in experiment [4], above 1000 nM.

With `O=C(c1cnn2c1N(C(=O)Nc1cccc(F)c1)C(c1ccccc1)C2)N1CCCCC1` (stereo not drawn), the IC50 in experiment [1] was 5.5 nM; in experiment [4], 1.2 nM.
